# Assay results gathered from unrelated publications.
# Protocols differ between the studies behind these lines.
# Target: Serine/threonine-protein kinase PAK 3 (PAK3, Homo sapiens, UniProt O75914)
SMILES,effect on,action,technique,tested at,quantity,value
O=C1Nc2ccc(Cl)cc2C1=Cc1cc(Cl)c(O)c(Cl)c1,cell-free assay,,,0.5 µM,remaining signal,94.3%
CC(C)CC(=O)N1CCc2nc(-c3ccc(Br)cc3)nc(N(C)Cc3ccccc3)c2C1,cell-free assay,,competition with immobilised ligand,0.1 µM,remaining binding,100%
COc1cc2ncnc(Nc3ccc(Oc4ccccc4)cc3C)c2cc1OC,enzyme activity,inhibitor,,1 µM,inhibition,3%
CN(C)CC#Cc1ccc(OCCCc2sc(N3CCc4cccc(C(=O)Nc5nc6ccccc6s5)c4C3)nc2C(=O)O)c(F)c1,cell-free assay,,competition with immobilised ligand,1 µM,remaining binding,97%
Nc1ncnc2occ(-c3ccc(NC(=O)Nc4cc(C(F)(F)F)ccc4F)cc3)c12,cell-free assay,inhibitor,,20 µM,remaining signal,14%
CC(C)(O)[C@H]1CC[C@H](Nc2ccc3ncc(-c4cccc(C(F)(F)F)c4)n3n2)CC1,enzyme activity,inhibitor,,1 µM,remaining activity,94.2%
Cn1cc(Cl)c2c(Oc3c(F)cc(Nc4cc(Cl)nc(N)n4)cc3F)ccnc21,cell-free assay,,competition with immobilised ligand,0.1 µM,remaining binding,100%
Cc1ccc(Nc2nccc(N(C)c3ccc4c(C)n(C)nc4c3)n2)cc1S(N)(=O)=O,enzyme activity,inhibitor,,10 µM,inhibition,61%
O=C(O)c1cc(-c2ccc(C3CCNCC3)cc2)c2ccc(-c3ccc(C(F)(F)F)cc3)cc2c1,cell-free assay,,competition with immobilised ligand,1 µM,remaining binding,100%
Cc1ccc(C(=O)Nc2ccc(CN3CCN(C)CC3)c(C(F)(F)F)c2)cc1C#Cc1cnc2cccnn12,enzyme activity,inhibitor,,23.5 nM,remaining activity,3.6%
COc1cc(-c2cn(C3CCc4ccccc4N(CC(F)(F)F)C3=O)nn2)ccc1-n1ccc(C)n1 (stereo not drawn),cell-free assay,,competition with immobilised ligand,1 µM,remaining binding,100%
Cc1sc(C(=O)NC2COC2)cc1-n1cc(NC(=O)Nc2c(F)cccc2Cl)cn1,enzyme activity,inhibitor,,10 µM,remaining activity,114%
COc1cc2ncnc(Nc3ccc(F)c(Cl)c3)c2cc1OCCCN1CCOCC1,cell-free assay,,,0.5 µM,remaining signal,106%
CC(C)(C)c1nc2c(s1)c1nc(N)ncc1c1ccc(NS(=O)(=O)c3c(F)cccc3F)c(F)c12,enzyme activity,inhibitor,radiometric,1 µM,remaining activity,87%
CCCOc1ccc(OC)c(F)c1C(=O)c1ccc(C(=O)N[C@@H]2CNC[C@H]2NC(=O)c2ccc3[nH]ncc3c2)cc1,enzyme activity,inhibitor,,10 µM,remaining activity,51%
O=C(Nc1cccnn1)N1CC(C/C=C/c2cncc(Oc3ccc(C(F)(F)F)cn3)n2)C1,cell-free assay,,competition with immobilised ligand,1 µM,remaining binding,100%
O=C1NC(=O)c2cc(Nc3ccc(F)cc3)c(Nc3ccc(F)cc3)cc21,cell-free assay,,,0.5 µM,remaining signal,99.4%
O=C(Nc1cnn(-c2csc(C(=O)NC3COC3)c2)c1)Nc1ccccc1Cl,enzyme activity,inhibitor,,5 µM,remaining activity,97.4%
